Assay results taken from ChEMBL document CHEMBL1142195, “A novel nonnucleoside analogue that inhibits human immunodeficiency virus type 1 isolates resistant to current nonnucleoside reverse transcriptase inhibitors” (Antimicrob Agents Chemother, 2007).

Legend:
Format in all cases: functional
[1] = tested on: Human immunodeficiency virus 1; experiment: Antiviral activity against HIV1 isolate with RT 101Q, 103N mutation relative to wild type
[2] = tested on: Human immunodeficiency virus 1; experiment: Antiviral activity against HIV1 isolate with RT 98G, 103N mutation relative to wild type
Method in brief: (§1)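 Mutant RT clones built in pNL4-3.Luc.R−E− reporter, VSV-G-pseudotyped, single-round infection of HeLa-JC53 cells (15,000/well, MOI 0.03) with 1:4 serial compound dilutions in DMEM (phenol red-free), 2% FBS, 0.2% final DMSO; 48 h at 37°C, 5% CO2; luciferase chemiluminescence read-out. Fold change in EC50 relative to wild-type virus; mean of two tests.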

[3] = tested on: Human immunodeficiency virus 1; experiment: Antiviral activity against HIV1 isolate with RT 103N, 108I, 181C mutation relative to wild type
[4] = tested on: Human immunodeficiency virus 1; experiment: Antiviral activity against HIV1 isolate with RT 106A mutation relative to wild type; method in brief: as §1
[5] = tested on: Human immunodeficiency virus 1; experiment: Antiviral activity against HIV1 isolate with RT 106A, F227L mutation relative to wild type; method in brief: as §1
[6] = tested on: Human immunodeficiency virus 1; experiment: Antiviral activity against HIV1 isolate with RT 98G, 181C mutation relative to wild type; method in brief: as §1
[7] = tested on: Human immunodeficiency virus 1; experiment: Antiviral activity against HIV1 isolate with RT 108I mutation relative to wild type; method in brief: as §1
[8] = tested on: Human immunodeficiency virus 1; experiment: Antiviral activity against HIV1 isolate with RT 238N mutation relative to wild type; method in brief: as §1
[9] = tested on: Human immunodeficiency virus 1; experiment: Antiviral activity against HIV1 isolate with RT 179G mutation relative to wild type; method in brief: as §1
[10] = tested on: Human immunodeficiency virus 1; experiment: Antiviral activity against HIV1 isolate with RT 227L mutation relative to wild type; method in brief: as §1
[11] = tested on: Human immunodeficiency virus 1; experiment: Antiviral activity against HIV1 isolate with RT 101E, 181C mutation relative to wild type
[12] = tested on: Human immunodeficiency virus 1; experiment: Antiviral activity against HIV1 isolate with RT 103N, 106M mutation relative to wild type
[13] = tested on: Human immunodeficiency virus 1; experiment: Antiviral activity against HIV1 isolate with RT 103N, 106I mutation relative to wild type
[14] = tested on: Human immunodeficiency virus 1; experiment: Antiviral activity against HIV1 isolate with RT 181I mutation relative to wild type; method in brief: as §1
[15] = tested on: Human immunodeficiency virus 1; experiment: Antiviral activity against HIV1 isolate with RT 101Q, 103R mutation relative to wild type
[16] = tested on: Human immunodeficiency virus 1; experiment: Antiviral activity against HIV1 isolate with RT 101R, 103N mutation relative to wild type
[17] = tested on: Human immunodeficiency virus 1; experiment: Antiviral activity against HIV1 isolate with RT 101Q, 190S mutation relative to wild type
[18] = tested on: Human immunodeficiency virus 1; experiment: Antiviral activity against HIV1 isolate with RT 106A, 190A mutation relative to wild type; method in brief: as §1
[19] = tested on: Human immunodeficiency virus 1; experiment: Antiviral activity against HIV1 isolate with RT 101Q, 181C, 190S mutation relative to wild type
[20] = tested on: Human immunodeficiency virus 1; experiment: Antiviral activity against HIV1 isolate with RT 236L mutation relative to wild type; method in brief: as §1
[21] = tested on: Human immunodeficiency virus 1; experiment: Antiviral activity against HIV1 isolate with RT 101H, 190A mutation relative to wild type
[22] = tested on: Human immunodeficiency virus 1; experiment: Antiviral activity against HIV1 isolate with RT 98G, 188L mutation relative to wild type; method in brief: as §1
[23] = tested on: Human immunodeficiency virus 1; experiment: Antiviral activity against HIV1 isolate with RT 101E, 108I, 181C, 190A mutation relative to wild type
[24] = tested on: Human immunodeficiency virus 1; experiment: Antiviral activity against HIV1 isolate with RT 103N, 108I, 238T mutation relative to wild type
[25] = tested on: Human immunodeficiency virus 1; experiment: Antiviral activity against HIV1 isolate with RT 98G, 100I, 103N mutation relative to wild type; method in brief: as §1
[26] = tested on: Human immunodeficiency virus 1; experiment: Antiviral activity against HIV1 isolate with RT 100I, 103N, 108I mutation relative to wild type
[27] = tested on: Human immunodeficiency virus 1; experiment: Antiviral activity against HIV1 isolate with RT 103N, 188H mutation relative to wild type
[28] = tested on: Human immunodeficiency virus 1; experiment: Antiviral activity against HIV1 isolate with RT 108I, 181C mutation relative to wild type; method in brief: as §1
[29] = tested on: Human immunodeficiency virus 1; experiment: Antiviral activity against HIV1 isolate with RT 181C, 190A mutation relative to wild type; method in brief: as §1
[30] = tested on: Human immunodeficiency virus 1; experiment: Antiviral activity against HIV1 isolate with RT 190A mutation relative to wild type; method in brief: as §1
[31] = tested on: Human immunodeficiency virus 1; experiment: Antiviral activity against HIV1 isolate with RT 103N, 108I mutation relative to wild type
[32] = tested on: Human immunodeficiency virus 1; experiment: Antiviral activity against HIV1 isolate with RT 179D mutation relative to wild type; method in brief: as §1
[33] = tested on: Human immunodeficiency virus 1; experiment: Antiviral activity against HIV1 isolate with RT 188L mutation relative to wild type; method in brief: as §1
[34] = tested on: Human immunodeficiency virus 1; experiment: Antiviral activity against HIV1 isolate with RT 103N, 225H mutation relative to wild type; method in brief: as §1
[35] = tested on: Human immunodeficiency virus 1; experiment: Antiviral activity against HIV1 isolate with RT 101Q mutation relative to wild type
[36] = tested on: Human immunodeficiency virus 1; experiment: Antiviral activity against HIV1 isolate with RT 101Q, 181C, 190A mutation relative to wild type
[37] = tested on: Human immunodeficiency virus 1; experiment: Antiviral activity against HIV1 isolate with RT 101E, 190S mutation relative to wild type
[38] = tested on: Human immunodeficiency virus 1; experiment: Antiviral activity against HIV1 isolate with RT 103N, 238T mutation relative to wild type; method in brief: as §1
[39] = tested on: Human immunodeficiency virus 1; experiment: Antiviral activity against HIV1 isolate with RT 181C mutation relative to wild type; method in brief: as §1
[40] = tested on: Human immunodeficiency virus 1; experiment: Antiviral activity against HIV1 isolate with RT 106I mutation relative to wild type; method in brief: as §1
[41] = tested on: Human immunodeficiency virus 1; experiment: Antiviral activity against HIV1 isolate with RT 190E mutation relative to wild type; method in brief: as §1
[42] = tested on: Human immunodeficiency virus 1; experiment: Antiviral activity against HIV1 isolate with RT 106I, 188L mutation relative to wild type; method in brief: as §1
[43] = tested on: Human immunodeficiency virus 1; experiment: Antiviral activity against HIV1 isolate with RT 103N, 106A mutation relative to wild type
[44] = tested on: Human immunodeficiency virus 1; experiment: Antiviral activity against HIV1 isolate with RT 188H mutation relative to wild type; method in brief: as §1
[45] = tested on: Human immunodeficiency virus 1; experiment: Antiviral activity against HIV1 isolate with RT 98G, 101E, 181C, 190A mutation relative to wild type; method in brief: as §1
[46] = tested on: Human immunodeficiency virus 1; experiment: Antiviral activity against HIV1 isolate with RT 103N, 108I, 181C, 190A mutation relative to wild type
[47] = tested on: Human immunodeficiency virus 1; experiment: Antiviral activity against HIV1 isolate with RT 179D, 188L mutation relative to wild type; method in brief: as §1
[48] = tested on: Human immunodeficiency virus 1; experiment: Antiviral activity against HIV1 isolate with RT 108I, 181C, 190A mutation relative to wild type; method in brief: as §1
[49] = tested on: Human immunodeficiency virus 1; experiment: Antiviral activity against HIV1 isolate with RT 98G, 103N, 181C, 190A mutation relative to wild type; method in brief: as §1
[50] = tested on: Human immunodeficiency virus 1; experiment: Antiviral activity against HIV1 isolate with RT 106A, 181C mutation relative to wild type; method in brief: as §1
[51] = tested on: Human immunodeficiency virus 1; experiment: Antiviral activity against HIV1 isolate with RT 238T mutation relative to wild type; method in brief: as §1
[52] = tested on: Human immunodeficiency virus 1; experiment: Antiviral activity against HIV1 isolate with RT 103S mutation relative to wild type; method in brief: as §1
[53] = tested on: Human immunodeficiency virus 1; experiment: Antiviral activity against HIV1 isolate with RT 230L mutation relative to wild type; method in brief: as §1
[54] = tested on: Human immunodeficiency virus 1; experiment: Antiviral activity against HIV1 isolate with RT 101E, 103N, 190A mutation relative to wild type
[55] = tested on: Human immunodeficiency virus 1; experiment: Antiviral activity against HIV1 isolate with RT 179D, 181C mutation relative to wild type; method in brief: as §1
[56] = tested on: Human immunodeficiency virus 1; experiment: Antiviral activity against HIV1 isolate with RT 100F mutation relative to wild type

For `Cc1ccnc2c1NC(=O)c1cccnc1N2C1CC1` [NEVIRAPINE], the Fold change [1] was >100, the Fold change [2] was >100 and the Fold change [3] was >100. For the same compound, the Fold change [4] was >100, the Fold change [5] was >100 and the Fold change [6] was >100. For the same compound, the Fold change [7] was 2.3, the Fold change [8] was 1.9 and the Fold change [9] was 0.1. For the same compound, the Fold change [10] was 2.1, the Fold change [11] was >100 and the Fold change [12] was >100. For the same compound, the Fold change [13] was 122, the Fold change [14] was >100 and the Fold change [15] was 1.3. The Fold change [16] was >100, the Fold change [17] was >100 and the Fold change [18] was >100. The Fold change [19] was >100, the Fold change [20] was 0.5 and the Fold change [21] was >100. For the same compound, the Fold change [22] was >100, the Fold change [23] was >100 and the Fold change [24] was >100. The Fold change [25] was >100, the Fold change [26] was >100 and the Fold change [27] was >100. The Fold change [28] was >100, the Fold change [29] was >100 and the Fold change [30] was >100. For the same compound, the Fold change [31] was >100, the Fold change [32] was 4.2 and the Fold change [33] was >100. The Fold change [34] was >100, the Fold change [35] was 2.8 and the Fold change [36] was >100. For the same compound, the Fold change [37] was >100, the Fold change [38] was >100 and the Fold change [39] was >100. The Fold change [40] was 1.1, the Fold change [41] was >100 and the Fold change [42] was >100. The Fold change [43] was >100, the Fold change [44] was >100 and the Fold change [45] was >100. For the same compound, the Fold change [46] was >100, the Fold change [47] was >100 and the Fold change [48] was >100. For the same compound, the Fold change [49] was >100, the Fold change [50] was >100 and the Fold change [51] was 100. For the same compound, the Fold change [52] was 39, the Fold change [53] was 46 and the Fold change [54] was >100. For the same compound, the Fold change [55] was >100 and the Fold change [56] was 2.4.
`NS(=O)(=O)c1ccc(NC(=O)CSc2nnc(Br)n2-c2ccc(C3CC3)c3ccccc23)c(Cl)c1` gave a Fold change [1] of 5.2, a Fold change [2] of 4.4 and a Fold change [3] of 6.2. For the same compound, the Fold change [4] was 6, the Fold change [5] was >100 and the Fold change [6] was 11. It also gave a Fold change [7] of 1.5, a Fold change [8] of 0.7 and a Fold change [9] of 0.3. The Fold change [10] was 0.47, the Fold change [11] was >100 and the Fold change [12] was 12. For the same compound, the Fold change [13] was 1.8, the Fold change [14] was 5.4 and the Fold change [15] was 0.6. For the same compound, the Fold change [16] was 1.2, the Fold change [17] was 2.4 and the Fold change [18] was >100. The Fold change [19] was >100, the Fold change [20] was 0.9 and the Fold change [21] was 32. For the same compound, the Fold change [22] was >100, the Fold change [23] was >100 and the Fold change [24] was 2.5. For the same compound, the Fold change [25] was 1.4, the Fold change [26] was 1.9 and the Fold change [27] was 3.5. The Fold change [28] was 14, the Fold change [29] was >100 and the Fold change [30] was 13. For the same compound, the Fold change [31] was 1.3, the Fold change [32] was 3.3 and the Fold change [33] was 11. For the same compound, the Fold change [34] was 1.6, the Fold change [35] was 2.2 and the Fold change [36] was >100. It also gave a Fold change [37] of 16, a Fold change [38] of 0.6 and a Fold change [39] of 10. For the same compound, the Fold change [40] was 0.9, the Fold change [41] was >100 and the Fold change [42] was 62. The Fold change [43] was 2.6, the Fold change [44] was 1.6 and the Fold change [45] was 65. For the same compound, the Fold change [46] was >100, the Fold change [47] was >100 and the Fold change [48] was >100. The Fold change [49] was 82, the Fold change [50] was 16 and the Fold change [51] was 2.2. The Fold change [52] was 2.7, the Fold change [53] was 11 and the Fold change [54] was 50. For the same compound, the Fold change [55] was >100 and the Fold change [56] was 1.8.
